Columns and labels:
[1] = molecular target: T1, Transient receptor potential cation channel subfamily V member 1 (Homo sapiens, UniProt Q8NER1); experiment: Functional antagonistic activity against human vanilloid receptor subtype 1 in HEK293 cell […] as inhibition of agonist-induced increases in intracellular [Ca2+] levels; format: cell-based
Outline: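 Fluo-3/AM-loaded hVR1/HEK cells were read by FLIPR. Cells were incubated with compound, then challenged with capsaicin at a concentration giving ~80% maximal response. IC50 came from the inhibition of the capsaicin-induced Ca2+ rise.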

[2] = molecular target: T1, Transient receptor potential cation channel subfamily V member 1; experiment: Binding affinity towards cloned human vanilloid receptor subtype 1 in HEK293 cell membranes using [3H]RTX as radioligand
Outline: (§1)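 Human VR1 stably expressed in HEK293 cells. Membranes were made by homogenizing, spinning at 3000 rpm for 10 min, and spinning the supernatant at 18,000 rpm for 20 min. Binding was 60 min at 37 °C with 0.3–0.6 nM [3H]-RTX in HEPES buffer pH 7.4. Samples were ice-cooled, given α-acid glycoprotein, centrifuged, and the pellet counted. Nonspecific binding used 200 nM unlabeled RTX. Percent inhibition calculated; Ki by Cheng–Prusoff.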

[3] = molecular target: T1, Transient receptor potential cation channel subfamily V member 1; experiment: Displacement of [3H]RTX binding to human vanilloid receptor subtype 1 expressed in HEK293 cell membranes at 10 uM; outline: as §1
[4] = molecular target: T1, Transient receptor potential cation channel subfamily V member 1; experiment: Displacement of [3H]-RTX binding to human vanilloid receptor subtype 1 expressed in HEK293 cell membranes (inactive); outline: as §1
[5] = molecular target: T1, Transient receptor potential cation channel subfamily V member 1; experiment: Increased [Ca2+] influx in HEK293 cell […] human vanilloid receptor subtype 1 (inactive); format: functional, cell-based
Outline: (§2)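 hVR1/HEK cells on poly-D-lysine-coated plates were loaded with Fluo-3/AM for 1 h after 2 days. Cells received single compound concentrations, and intracellular Ca2+ was read by FLIPR for 3 min. Capsaicin was then added at […] final to fully activate VR1.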

[6] = molecular target: T1, Transient receptor potential cation channel subfamily V member 1; experiment: Increased [Ca2+] influx in HEK293 cell […] human vanilloid receptor subtype 1; format: functional, cell-based; outline: as §2

T1 sequence (Q8NER1 whole entry): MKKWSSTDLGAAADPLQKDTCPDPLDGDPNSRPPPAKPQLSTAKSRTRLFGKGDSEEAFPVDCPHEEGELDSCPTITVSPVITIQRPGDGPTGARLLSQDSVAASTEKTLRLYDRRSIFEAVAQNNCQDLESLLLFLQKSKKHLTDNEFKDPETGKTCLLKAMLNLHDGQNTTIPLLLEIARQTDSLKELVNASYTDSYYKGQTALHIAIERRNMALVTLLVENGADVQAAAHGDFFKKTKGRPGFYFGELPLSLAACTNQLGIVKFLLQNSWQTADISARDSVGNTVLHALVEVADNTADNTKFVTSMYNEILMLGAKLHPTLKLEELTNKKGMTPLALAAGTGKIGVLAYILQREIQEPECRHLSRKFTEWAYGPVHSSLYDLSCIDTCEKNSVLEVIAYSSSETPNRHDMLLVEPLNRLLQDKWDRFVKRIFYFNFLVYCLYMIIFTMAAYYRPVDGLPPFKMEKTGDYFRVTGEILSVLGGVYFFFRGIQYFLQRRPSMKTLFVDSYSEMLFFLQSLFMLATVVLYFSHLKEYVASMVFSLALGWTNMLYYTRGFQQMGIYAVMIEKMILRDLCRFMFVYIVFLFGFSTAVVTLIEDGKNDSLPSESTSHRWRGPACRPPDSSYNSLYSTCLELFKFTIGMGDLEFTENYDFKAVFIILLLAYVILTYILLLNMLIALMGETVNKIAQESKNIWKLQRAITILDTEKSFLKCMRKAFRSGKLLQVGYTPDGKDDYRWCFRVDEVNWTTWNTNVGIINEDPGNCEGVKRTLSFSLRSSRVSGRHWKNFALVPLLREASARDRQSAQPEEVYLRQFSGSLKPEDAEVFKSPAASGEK

| Structure (SMILES) | IC50 [1] [nM] | Ki [2] [nM] | further results |
| --- | --- | --- | --- |
| O=C(CCc1ccc(Cl)cc1)Nc1cccc2ccc(O)cc12 | 21 | 9.8 | – |
| Oc1cc2c(cc1O)CN(C(=S)NCCc1ccc(Cl)cc1)CCC2 [CAPSAZEPINE] | 100 | 120 | – |
| O=C(NCc1ccccc1)Nc1cccc2ccc(O)cc12 | 45 | – | – |
| O=C(NCc1ccc(F)c(F)c1)Nc1cccc2ccc(O)cc12 | – | 7 | – |
| O=C(Nc1cccc2ccc(O)cc12)c1ccc(Cl)cc1 | 320 | – | inhibition [3]: 28% |
| O=C(NCCc1ccc(Cl)c(Cl)c1)Nc1cccc2ccc(O)cc12 | 90 | 1 | – |
| O=C(Cc1ccc(Cl)c(Cl)c1)Nc1cccc2ccc(O)cc12 | 770 | – | – |
| CC(NC(=O)Nc1cccc2ccc(O)cc12)c1ccc(C(F)(F)F)cc1 (stereo not drawn) | – | 4 | – |
| CN(Cc1ccccc1)C(=O)Nc1cccc2ccc(O)cc12 | – | – | Ki [4]: > 10000 nM; IC50 [5]: > 10000 nM |
| O=C(CCc1ccc(Cl)c(Cl)c1)Nc1cccc2ccc(O)cc12 | 17 | 4.6 | – |
| O=C(NCc1ccc(Cl)c(Cl)c1)Nc1cccc2ccc(O)cc12 | 15 | 2 | – |
| O=C(NCCSCc1cccc(C(F)(F)F)c1)N1CCSCC1 | – | – | EC50 [6]: 390 nM |
| O=C(Nc1cccc2ccc(O)cc12)Oc1ccccc1 | 6300 | – | Ki [4]: > 10000 nM |
| O=C(NCc1cccc(C(F)(F)F)c1)Nc1cccc2ccc(O)cc12 | 26 | 2.1 | – |
| O=C(NCc1ccc(OC(F)(F)F)cc1)Nc1cccc2ccc(O)cc12 | 27 | 1 | – |
| O=C(Nc1cccc2ccc(O)cc12)N(Cc1ccccc1)Cc1ccccc1 | – | – | IC50 [5]: > 10000 nM |
| O=C(NCc1ccc(C(F)(F)F)cc1)Nc1cccc2ccc(O)cc12 | 4 | 1 | – |
